CHOP inhibitor: inhibitors of CHOP induction in ER stress response; inhibition, % at 10 µM; CHO-K1 CHOP-promoter luciferase, tunicamycin-induced, 15-18 h; 220,000 tested, 3.8% active;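 active = compounds that reduced the stress-induced luciferase reporter signal by more than about 70% of percent inhibition, limit read from the data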
CHOP UPR activ: apoptotic UPR (CHOP) activation | CHO-CHOP luciferase reporter, luminescence; percent of tunicamycin response over DMSO baseline | activation, % at 10 µM | 330,000 tested, 0.34% active | AID 449763;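 active = at 10 µM dose, activation of 40% or more, normalized to positive control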
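Test system: CHO-CHOP cells, stable luciferase reporter of PERK-eIF2a-CHOP signalling | Quantity: 500 CHO-CHOP cells per well | Buffer or medium: F12 plus 10% serum | Compound dosing: 10 µM single point, 0.5% DMSO | Schedule: 6 h compound treatment, 37 °C | Signal: Luciferase luminescence | Control set: Tunicamycin high control, DMSO low control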
Beta2AR agonist: activates human beta-2 adrenergic receptor causing internalization | response, % (concentration not given with the values) | 340,000 tested, 0.43% active | Am2.2-beta2AR cells, FAP receptor internalization, flow cytometry | P07550;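 active = response above a set limit, near 3 SD of response in nonfluorescent compounds, cut at about 42% in these data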
XBP1 UPR activ: adaptive UPR (XBP1) activation; activation, % at 20 µM; AID 463104; 330,000 tested, 0.33% active; CHO-XBP1 luciferase reporter, IRE1-XBP1 UPR activation, luminescence; percent of tunicamycin response, DMSO as zero;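 active = versus positive control, 20 µM dose yields 30% or more activation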
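assay system = CHO-XBP1 luciferase reporter cells | amount = 1000 cells/well | buffer or medium = F12 plus 10% FBS | compound dosing = single point, 20 µM final compound, 1% DMSO | incubation = 16-18 h cell attachment at 37 °C, then 6 h compound exposure | detection = Steady-Glo luminescence read | controls = tunicamycin 10 µg/mL and vehicle-only wells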
VLA-4 inh: inhibition in a human VLA-4 binding assay; P13612; 330,000 tested, 0.2% active; VLA-4 expressing cells, ligand binding flow cytometry; inhibition, % (about 7 µM as worked out from the volumes in the protocol); in the data active = inhibition above about 50%
Target sequence (P13612 whole entry, looked up): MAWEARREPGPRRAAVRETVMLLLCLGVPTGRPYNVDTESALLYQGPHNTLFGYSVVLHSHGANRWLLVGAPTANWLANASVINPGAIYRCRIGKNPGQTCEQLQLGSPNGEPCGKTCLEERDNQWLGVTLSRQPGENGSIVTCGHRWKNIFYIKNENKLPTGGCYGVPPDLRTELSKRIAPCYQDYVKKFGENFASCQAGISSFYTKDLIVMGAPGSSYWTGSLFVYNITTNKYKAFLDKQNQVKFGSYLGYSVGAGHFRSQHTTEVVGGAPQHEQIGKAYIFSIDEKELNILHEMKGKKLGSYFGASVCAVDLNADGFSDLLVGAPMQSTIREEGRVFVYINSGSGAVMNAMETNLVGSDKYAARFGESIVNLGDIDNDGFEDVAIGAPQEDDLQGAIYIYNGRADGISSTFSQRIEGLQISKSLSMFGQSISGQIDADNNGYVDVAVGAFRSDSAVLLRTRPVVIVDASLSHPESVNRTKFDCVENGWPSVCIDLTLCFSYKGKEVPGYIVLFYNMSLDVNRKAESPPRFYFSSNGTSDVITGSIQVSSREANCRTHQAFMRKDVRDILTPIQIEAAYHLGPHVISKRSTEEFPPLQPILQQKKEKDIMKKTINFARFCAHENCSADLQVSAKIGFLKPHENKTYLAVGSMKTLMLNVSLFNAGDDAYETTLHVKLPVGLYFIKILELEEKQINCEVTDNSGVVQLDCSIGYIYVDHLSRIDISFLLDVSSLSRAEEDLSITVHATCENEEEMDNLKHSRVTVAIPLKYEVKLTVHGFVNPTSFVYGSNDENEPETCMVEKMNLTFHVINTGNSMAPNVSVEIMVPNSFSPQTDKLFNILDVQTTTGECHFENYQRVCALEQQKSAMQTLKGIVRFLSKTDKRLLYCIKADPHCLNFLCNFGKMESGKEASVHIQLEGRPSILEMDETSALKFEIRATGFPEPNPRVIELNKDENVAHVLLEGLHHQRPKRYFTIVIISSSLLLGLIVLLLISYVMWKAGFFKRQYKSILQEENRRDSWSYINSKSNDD
Hits are given with their value; i = inactive; nt = no result given. Many of the other results were omitted from the sample, so hits are more common in it than they were.

SMILES | CHOP inhibitor | CHOP UPR activ | Beta2AR agonist | XBP1 UPR activ | VLA-4 inh
CCOC(=O)c1c(NC(=O)c2cc(CC(C)C)on2)sc(C(C)=O)c1C | i | i | i | i | i
OC(COc1ccccc1)Cn1c2ccccc2c2ccccc21 (centres undefined) | 89 | i | i | i | i
CCCCOC(=O)Nc1ccc(C(=O)OCCC)cc1 | 86 | i | i | i | i
COc1ccc(CCNC(=O)CCn2c(SCC(=O)N3CCCC3)nc3ccccc3c2=O)cc1OC | i | i | i | i | i
CC(C)OC(=O)CC(=O)CSc1nc2c(cc1C#N)CCCC2 | 80 | i | i | i | i
COc1ccc(N(Cc2ccccc2)N=O)cc1 | nt | i | i | i | i
O=C(COc1cc(Cl)c(Cl)cc1Cl)Nc1cccc(O)c1 | 79.2 | i | i | i | i
CC(C)Cn1c(SCc2nc3ccccc3c(=O)[nH]2)nc2ccccc2c1=O | 82 | i | i | i | i
Cc1ccc(N(CC(=O)N/N=C/c2cc(C)n(-c3ccccc3)c2C)S(C)(=O)=O)c(C)c1 | 72.5 | i | i | i | i
Cc1ccccc1OCCCCn1cnc2ccccc21 | 72 | i | i | i | i
O=C(COc1ccc2ccccc2c1)Nc1nc2ccccc2[nH]1 | 78 | i | i | i | i
O=C(NCc1ccccc1)C1CCCN(C(=O)NCc2ccccc2)C1 (centres undefined) | nt | i | i | i | i
CCC(=O)N1CCN(c2nc(-c3ccccc3)c3c(c2C#N)CCCC3)CC1 | 73.2 | i | i | i | i
COc1ccc(N2CC(O)=C(c3nc(-c4ccc(Br)cc4)cs3)C2=N)cc1 | i | i | i | 58 | i
Cc1ccc(C)c(N=Nc2ccc(O)c3ncccc23)c1 | 103 | i | i | i | i
c1ccc2c(c1)OCC(CNc1ncnc3sccc13)O2 (centres undefined) | 79.2 | nt | i | nt | i
Cc1ccc(OCCC(=O)OCC(=O)c2c(N)n(C)c(=O)n(C)c2=O)cc1 | nt | i | i | i | i
CN(C)C(=O)COc1ccc2ccc(=O)oc2c1 | i | i | i | i | i
O=C(CCNC(=O)c1ccco1)Nc1ccc(F)c(Cl)c1 | nt | i | i | i | i
CCCCCCCCCCCCCCCCOCC(COCC(F)(F)F)OP(=O)(O)OCO (centres undefined) | i | nt | nt | nt | nt
CCOC(=O)c1cc(=O)n(Cc2ccccc2C)c2ccccc12 | 70.6 | i | i | i | i
COc1cccc(C2CC(=O)Nc3cc4c(cc32)CCC4)c1 (centres undefined) | i | i | i | i | i
CCOn1c(=O)c[n+]([O-])c2ccccc21 | i | i | i | i | i
Cc1oc2ccc(O)c(CN3CCOCC3)c2c1C(=O)c1ccc(Cl)cc1 | 71 | i | i | i | i
CC1CCC(NC(=O)c2ccc(/C=C3\Oc4ccccc4N(C)C3=O)cc2)CC1 (centres undefined) | 90.7 | nt | nt | nt | nt
SMILES | CHOP inhibitor | CHOP UPR activ | Beta2AR agonist | XBP1 UPR activ | VLA-4 inh
C=CCn1c(-c2csc(-c3ccc(Cl)cc3)n2)n[nH]c1=S | 72 | i | i | i | i
COC(=O)c1c(C)[nH]c(C(=O)/C=C/c2ccc(C)cc2)c1C | i | i | i | i | i
CC(=O)NC(C)(CC(=O)c1ccccc1)c1ccccc1 (centres undefined) | nt | i | i | i | i
COc1ccccc1CNC(=O)c1csc(Cc2ccc(Cl)cc2)n1 | 79.7 | i | i | i | i
O=C(CN(c1ccc(F)cc1)S(=O)(=O)c1ccccc1)N1CCOCC1 | nt | i | i | i | i
CC(C)Oc1ccc(CCC(=O)N/N=C/c2ccc3c(c2)OCO3)cc1 | nt | i | i | i | i
Cc1ccc(S(=O)(=O)NNC2CC(=O)N(c3ccc(Br)cc3)C2=O)cc1 (centres undefined) | 73 | i | i | i | i
Cc1cccc(C)c1NC(=O)CSc1nc2ccccc2c(=O)[nH]1 | 71 | i | i | i | i
Cc1cc(C(=O)COC(=O)c2ccccc2Br)c(C)n1CC1CCCO1 (centres undefined) | 77 | i | i | i | i
CCC(C)C(CO)NCCCn1cnc(C(=O)Nc2ccc(C)c(C)c2)n1 (centres undefined) | nt | nt | i | nt | nt
O=C(CCN1C(=O)C2CC=CCC2C1=O)Nc1nccs1 (centres undefined) | nt | i | i | i | i
COc1ccc(CCC(C)Nc2ccc(F)cc2)cc1 (centres undefined) | 88 | i | i | i | i
OC(CCCN1CCCCC1)(c1ccccc1)c1ccc(C(F)(F)F)cc1 (centres undefined) | nt | nt | i | nt | nt
CCOc1ccc(C(C)=O)cc1CSC(=N)N | i | i | i | i | i
CCOC(=O)C1CCN(C(=O)c2ccccc2)C(CC)C1=O (centres undefined) | nt | nt | i | nt | nt
COc1ccc(OCC(=O)Nc2nc3ccccc3[nH]2)cc1 | i | i | i | i | i
O=C(COc1ccc(Br)cc1Cl)NNC(=O)c1ccccc1 | nt | i | i | i | i
CCN1CCN(C(c2cccs2)C(C)NS(=O)(=O)c2ccc(F)cc2)CC1 (centres undefined) | 73.3 | i | i | i | i
COC(=O)C1=C(C)N=C2SC(C#N)=C(N)N2C1c1ccc(OCc2ccccc2)cc1 (centres undefined) | 88 | i | i | i | i
O=C(NCc1ccccn1)C(=O)Nc1nc(C23CC4CC(CC(C4)C2)C3)cs1 | 71 | i | i | i | i
COC(=O)C1=C(CS(=O)(=O)c2cc(Cl)ccc2OC)NC(=O)NC1c1ccc(O)c(OC)c1 (centres undefined) | nt | i | i | i | i
CCCCOc1ccc(Nc2cc(Cl)ccc2C(=O)O)cn1 | i | i | i | i | i
CCOc1ncccc1C(=O)NCCc1ccc(S(N)(=O)=O)cc1 | nt | i | i | i | i
CCOC(=O)CSc1c(-c2ccc(Cl)cc2)[nH]c2ccccc12 | 88 | i | i | i | i
COC(=O)c1c(NC(=O)C(C)(C)C)sc2c1C(C(=O)OC)CC2 (centres undefined) | i | i | i | i | i
SMILES | CHOP inhibitor | CHOP UPR activ | Beta2AR agonist | XBP1 UPR activ | VLA-4 inh
COn1c(-c2ccc(Cl)cc2)nc2ccc(Cl)cc21 | 74 | i | i | i | i
CC(O)CNc1nc2c(c(=O)n(Cc3ccc(Cl)c(Cl)c3)c(=O)n2C)n1C (centres undefined) | 77.8 | i | i | i | i
O=C(NCC1CCCN1S(=O)(=O)c1cccs1)c1cccc(Cl)c1 (centres undefined) | nt | i | i | i | i
COc1ccc(N=Nc2cnc(C)nc2-c2ccccc2)cc1 | 73 | i | i | i | i
Cc1cccc(-n2c(=O)[nH]c3c(C(N)=O)nc(-c4ccccc4Cl)nc32)c1 | 91 | i | i | i | i
Cc1ccc2cc(CN(CCCN(C)C)C(=O)NCc3ccccc3)c(=O)[nH]c2c1C | 74 | i | i | i | i
Cc1c(C(=O)NCCC2=CCCCC2)sc2ncnc(N3CCCCC3C)c12 (centres undefined) | nt | i | i | i | i
